Laboratory results reported in ChEMBL document CHEMBL1177643, “Synthesis, DNA-binding ability and anticancer activity of benzothiazole/benzoxazole-pyrrolo[2,1-c][1,4]benzodiazepine conjugates” (Bioorg Med Chem, 2010).

Experiments:
[1] = system: Calf thymus DNA; assay: Binding affinity to calf thymus duplex-form DNA assessed as melting temperature at 1:5 compound/DNA ratio after 18 hrs; type: nucleic-acid assay; conditions: Bos taurus
[2] = system: NCI-H23; assay: Growth inhibition of human NCI-H23 cells after 48 hrs by sulforhodamine B assay; type: functional; conditions: NCI-H23, 48 h
How it was run: (§1)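 Panel of 60 human cancer cell lines; for each compound, dose–response curves per cell line measured at a minimum of five concentrations at 10-fold dilutions. Cells exposed continuously to drug for 48 h, and growth was read out by sulforhodamine B staining.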

[3] = system: SK-OV-3; assay: Growth inhibition of human SKOV3 cells after 48 hrs by sulforhodamine B assay; type: functional; conditions: SK-OV-3, 48 h; how it was run: as §1
[4] = system: EKVX; assay: Growth inhibition of human EKVX cells after 48 hrs by sulforhodamine B assay; type: functional
How it was run: (§2)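 Dose–response in each cell line over at least five concentrations at 10-fold dilutions, with 48 h continuous exposure and sulforhodamine B read-out.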

[5] = system: HCT-116; assay: Growth inhibition of human HCT116 cells after 48 hrs by sulforhodamine B assay; type: functional; conditions: HCT-116, 48 h; how it was run: as §1
[6] = system: HOP-92; assay: Growth inhibition of human HOP92 cells after 48 hrs by sulforhodamine B assay; type: functional; conditions: HOP-92, 48 h; how it was run: as §1
[7] = system: K562; assay: Growth inhibition of human K562 cells after 48 hrs by sulforhodamine B assay; type: functional; conditions: K562, 48 h; how it was run: as §1
[8] = system: UO-31; assay: Growth inhibition of human UO31 cells after 48 hrs by sulforhodamine B assay; type: functional; conditions: UO-31, 48 h; how it was run: as §1
[9] = system: HOP-62; assay: Growth inhibition of human HOP62 cells after 48 hrs by sulforhodamine B assay; type: functional; conditions: HOP-62, 48 h; how it was run: as §1
[10] = system: HT-29; assay: Growth inhibition of human HT-29 cells after 48 hrs by sulforhodamine B assay; type: functional; conditions: HT-29, 48 h; how it was run: as §1
[11] = system: A549; assay: Growth inhibition of human A549 cells after 48 hrs by sulforhodamine B assay; type: functional; conditions: A549, 48 h; how it was run: as §2
[12] = system: SK-MEL-28; assay: Growth inhibition of human SK-MEL-28 cells after 48 hrs by sulforhodamine B assay; type: functional; conditions: SK-MEL-28, 48 h; how it was run: as §1
[13] = Growth inhibition of human […] cells after 48 hrs by sulforhodamine B assay; type: functional; how it was run: as §1
[14] = system: NCI-H226; assay: Growth inhibition of human NCI-H226 cells after 48 hrs by sulforhodamine B assay; type: functional; conditions: NCI-H226, 48 h; how it was run: as §1
[15] = system: KM12; assay: Growth inhibition of human KM12 cells after 48 hrs by sulforhodamine B assay; type: functional; conditions: KM12, 48 h; how it was run: as §1
[16] = system: RXF 393; assay: Growth inhibition of human RXF393 cells after 48 hrs by sulforhodamine B assay; type: functional; conditions: RXF 393, 48 h; how it was run: as §1
[17] = system: BT-549; assay: Growth inhibition of human BT549 cells after 48 hrs by sulforhodamine B assay; type: functional; conditions: BT-549, 48 h; how it was run: as §2
[18] = system: SK-MEL-2; assay: Growth inhibition of human SK-MEL-2 cells after 48 hrs by sulforhodamine B assay; type: functional; conditions: SK-MEL-2, 48 h; how it was run: as §1
[19] = system: SNB-19; assay: Growth inhibition of human SNB19 cells after 48 hrs by sulforhodamine B assay; type: functional; conditions: SNB-19, 48 h; how it was run: as §1
[20] = system: A498; assay: Growth inhibition of human A498 cells after 48 hrs by sulforhodamine B assay; type: functional; conditions: A498, 48 h; how it was run: as §2
[21] = system: CCRF-CEM; assay: Growth inhibition of human CCRF-CEM cells after 48 hrs by sulforhodamine B assay; type: functional; how it was run: as §2
[22] = system: COLO 205; assay: Growth inhibition of human COLO205 cells after 48 hrs by sulforhodamine B assay; type: functional; conditions: COLO 205, 48 h; how it was run: as §2
[23] = system: HCC 2998; assay: Growth inhibition of human HCC2998 cells after 48 hrs by sulforhodamine B assay; type: functional; conditions: HCC 2998, 48 h; how it was run: as §1
[24] = system: SN12C; assay: Growth inhibition of human SN12C cells after 48 hrs by sulforhodamine B assay; type: functional; how it was run: as §1
[25] = system: M14; assay: Growth inhibition of human M14 cells after 48 hrs by sulforhodamine B assay; type: functional; conditions: M14, 48 h; how it was run: as §1
[26] = system: NCI-H460; assay: Growth inhibition of human NCI-H460 cells after 48 hrs by sulforhodamine B assay; type: functional; conditions: NCI-H460, 48 h; how it was run: as §1
[27] = system: UACC-62; assay: Growth inhibition of human UACC62 cells after 48 hrs by sulforhodamine B assay; type: functional; conditions: UACC-62, 48 h; how it was run: as §1
[28] = system: MDA-MB-435; assay: Growth inhibition of human MDA-MB-435 cells after 48 hrs by sulforhodamine B assay; type: functional; conditions: MDA-MB-435, 48 h; how it was run: as §1
[29] = system: MOLT-4; assay: Growth inhibition of human MOLT4 cells after 48 hrs by sulforhodamine B assay; type: functional; conditions: MOLT-4, 48 h; how it was run: as §1
[30] = system: SF-539; assay: Growth inhibition of human SF539 cells after 48 hrs by sulforhodamine B assay; type: functional; conditions: SF-539, 48 h; how it was run: as §1
[31] = system: Malme-3M; assay: Growth inhibition of human MALME-3M cells after 48 hrs by sulforhodamine B assay; type: functional; how it was run: as §1
[32] = system: OVCAR-3; assay: Growth inhibition of human OVCAR-3 cells after 48 hrs by sulforhodamine B assay; type: functional; conditions: OVCAR-3, 48 h; how it was run: as §1
[33] = system: OVCAR-8; assay: Growth inhibition of human OVCAR8 cells after 48 hrs by sulforhodamine B assay; type: functional; conditions: OVCAR-8, 48 h; how it was run: as §1
[34] = system: UACC-257; assay: Growth inhibition of human UACC257 cells after 48 hrs by sulforhodamine B assay; type: functional; conditions: UACC-257, 48 h; how it was run: as §1
[35] = system: LOX IMVI; assay: Growth inhibition of human LOXIMVI cells after 48 hrs by sulforhodamine B assay; type: functional; how it was run: as §1
[36] = system: SNB-75; assay: Growth inhibition of human SNB75 cells after 48 hrs by sulforhodamine B assay; type: functional; conditions: SNB-75, 48 h; how it was run: as §1
[37] = system: MCF7; assay: Growth inhibition of human MCF7 cells after 48 hrs by sulforhodamine B assay; type: functional; conditions: MCF7, 48 h; how it was run: as §1
[38] = system: MDA-MB-231; assay: Growth inhibition of human MDA-MB-231 cells after 48 hrs by sulforhodamine B assay; type: functional; conditions: MDA-MB-231, 48 h; how it was run: as §1
[39] = system: DU-145; assay: Growth inhibition of human DU145 cells after 48 hrs by sulforhodamine B assay; type: functional; conditions: DU-145, 48 h; how it was run: as §2
[40] = system: 786-0; assay: Growth inhibition of human 786-0 cells after 48 hrs by sulforhodamine B assay; type: functional; conditions: 786-0, 48 h; how it was run: as §2
[41] = system: ACHN; assay: Growth inhibition of human ACHN cells after 48 hrs by sulforhodamine B assay; type: functional; how it was run: as §2
[42] = system: NCI-H522; assay: Growth inhibition of human NCI-H522 cells after 48 hrs by sulforhodamine B assay; type: functional; conditions: NCI-H522, 48 h; how it was run: as §1
[43] = system: OVCAR-5; assay: Growth inhibition of human OVCAR5 cells after 48 hrs by sulforhodamine B assay; type: functional; conditions: OVCAR-5, 48 h; how it was run: as §1
[44] = system: NCI/ADR-RES; assay: Growth inhibition of human NCI/ADR-RES cells after 48 hrs by sulforhodamine B assay; type: functional; how it was run: as §1
[45] = system: OVCAR-4; assay: Growth inhibition of human OVCAR4 cells after 48 hrs by sulforhodamine B assay; type: functional; conditions: OVCAR-4, 48 h; how it was run: as §1
[46] = system: T47D; assay: Growth inhibition of human T47D cells after 48 hrs by sulforhodamine B assay; type: functional; how it was run: as §1
[47] = system: SF-268; assay: Growth inhibition of human SF268 cells after 48 hrs by sulforhodamine B assay; type: functional; conditions: SF-268, 48 h; how it was run: as §1
[48] = system: SR; assay: Growth inhibition of human SR cells after 48 hrs by sulforhodamine B assay; type: functional; how it was run: as §1
[49] = system: CAKI-1; assay: Growth inhibition of human Caki1 cells after 48 hrs by sulforhodamine B assay; type: functional; conditions: CAKI-1, 48 h; how it was run: as §2
[50] = system: HL-60; assay: Growth inhibition of human HL-60(TB) cells after 48 hrs by sulforhodamine B assay; type: functional; conditions: HL-60, 48 h; how it was run: as §1
[51] = system: Hs-578T; assay: Growth inhibition of human Hs 578T cells after 48 hrs by sulforhodamine B assay; type: functional; how it was run: as §1
[52] = system: U-251; assay: Growth inhibition of human U251 cells after 48 hrs by sulforhodamine B assay; type: functional; conditions: U-251, 48 h; how it was run: as §1
[53] = system: SF-295; assay: Growth inhibition of human SF295 cells after 48 hrs by sulforhodamine B assay; type: functional; conditions: SF-295, 48 h; how it was run: as §1
[54] = system: TK-10; assay: Growth inhibition of human TK10 cells after 48 hrs by sulforhodamine B assay; type: functional; conditions: TK-10, 48 h; how it was run: as §1
[55] = system: SK-MEL-5; assay: Growth inhibition of human SK-MEL-5 cells after 48 hrs by sulforhodamine B assay; type: functional; conditions: SK-MEL-5, 48 h; how it was run: as §1
[56] = system: PC-3; assay: Growth inhibition of human PC3 cells after 48 hrs by sulforhodamine B assay; type: functional; conditions: PC-3, 48 h; how it was run: as §1
[57] = system: NCI-H322M; assay: Growth inhibition of human NCI-H322M cells after 48 hrs by sulforhodamine B assay; type: functional; how it was run: as §1
[58] = system: HCT-15; assay: Growth inhibition of human HCT15 cells after 48 hrs by sulforhodamine B assay; type: functional; conditions: HCT-15, 48 h; how it was run: as §1
[59] = system: SW-620; assay: Growth inhibition of human SW620 cells after 48 hrs by sulforhodamine B assay; type: functional; conditions: SW-620, 48 h; how it was run: as §1
[60] = system: IGROV-1; assay: Growth inhibition of human IGROV1 cells after 48 hrs by sulforhodamine B assay; type: functional; conditions: IGROV-1, 48 h; how it was run: as §1

COc1cc2c(cc1OCCCCCOc1ccc(-c3nc4ccccc4o3)cc1)N=C[C@@H]1CCCN1C2=O
ΔTm [1]: 4.3 °C

COc1cc2c(cc1OCCCCCOc1ccc(-c3nc4ccccc4s3)cc1)N=C[C@@H]1CCCN1C2=O
GI50 [2]: 891 nM
GI50 [3]: 2570 nM
GI50 [4]: 1550 nM
ΔTm [1]: 4.3 °C
GI50 [5]: 347 nM
GI50 [6]: 269 nM
GI50 [7]: 363 nM
GI50 [8]: 724 nM
GI50 [9]: 407 nM
GI50 [10]: 457 nM
GI50 [11]: 2570 nM
GI50 [12]: 3890 nM
GI50 [13]: 398 nM
GI50 [14]: 1510 nM
GI50 [15]: 1550 nM
GI50 [16]: 200 nM
GI50 [17]: 229 nM
GI50 [18]: 1550 nM
GI50 [19]: 2950 nM
GI50 [20]: 2240 nM
GI50 [21]: 269 nM
GI50 [22]: 389 nM
GI50 [23]: 631 nM
GI50 [24]: 813 nM
GI50 [25]: 324 nM
GI50 [26]: 347 nM
GI50 [27]: 1170 nM
GI50 [28]: 1380 nM
GI50 [29]: 282 nM
GI50 [30]: 479 nM
GI50 [31]: 1230 nM
GI50 [32]: 741 nM
GI50 [33]: 813 nM
GI50 [34]: 2240 nM
GI50 [35]: 240 nM
GI50 [36]: 1200 nM
GI50 [37]: 331 nM
GI50 [38]: 263 nM
GI50 [39]: 355 nM
GI50 [40]: 263 nM
GI50 [41]: 1100 nM
GI50 [42]: 550 nM
GI50 [43]: 661 nM
GI50 [44]: 1120 nM
GI50 [45]: 2140 nM
GI50 [46]: 234 nM
GI50 [47]: 3240 nM
GI50 [48]: 19.1 nM
GI50 [49]: 513 nM
GI50 [50]: 562 nM
GI50 [51]: 1320 nM
GI50 [52]: 457 nM
GI50 [53]: 776 nM
GI50 [54]: 3470 nM
GI50 [55]: 339 nM
GI50 [56]: 234 nM
GI50 [57]: 1950 nM
GI50 [58]: 933 nM
GI50 [59]: 1020 nM
GI50 [60]: 2690 nM

COc1cc2c(cc1OCCCCC(=O)Nc1ccc(-c3nc4ccc(F)cc4s3)cc1)N=C[C@@H]1CCCN1C2=O
ΔTm [1]: 2.3 °C
